These results are taken from the EternaBench riboswitch data.

The subject of data set [1] is MS2 coat protein. The data set can be described thus: apparent Kd, MS2 coat protein; higher = weaker binding; RNA-MaP array; tryptophan 2.4 mM where present. Summed up:
(§1)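 Green signal from SNAP-549-labelled MS2 coat protein was normalised to red-channel RNA signal and to the median Fmax of control clusters. The protein was titrated from 0.7 or 1.5 nM, doubling to 3 µM, without and then with constant ligand, over designs transcribed by stalled E. coli RNA polymerase on Illumina sequencing-chip clusters, in 100 mM Tris-HCl pH 7.5, 80 mM KCl, 4 mM MgCl2, BSA, DTT, yeast tRNA and Tween-20. The apparent Kd is the median of filtered per-cluster binding-curve fits.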

Data set [2] concerns MS2 coat protein. The data set can be described thus: apparent Kd, MS2 coat protein; higher = weaker binding; RNA-MaP array; theophylline 2 mM where present. An outline of the steps:
as §1

[3] abbreviates: designed as: OFF switch for tryptophan, no ligand.
Setting [4] is: ligand present: tryptophan, designed as: OFF switch for tryptophan.
The mark [5] stands for this setting: designed as: ON switch for theophylline, no ligand.
Where [6] appears, read: ligand present: theophylline, designed as: ON switch for theophylline.
The mark [7] stands for this setting: designed as: OFF switch for theophylline, no ligand.
Setting [8] is: ligand present: theophylline, designed as: OFF switch for theophylline.

In general, apparent Kd refers to a dissociation constant that holds for the conditions of the assay. Consider “ACUACGAAGACGGCCGCCACUGAUAUUCGUAGAUCCAUCAAUACAUGAGGAUCACCCAUGUAUAUCAGGACCGGGUCAAGAUGGU”, for which the figures for the “apparent Kd” value in the data set on MS2 coat protein [1] (setting [3]) and in the data set on MS2 coat protein [1] (setting [4]) were 22.6 nM and 47.2 nM, respectively.

As to “AUAAUAAUCCUCAUGUAAGGUCCUCGAUAACGAGGACCGGUACGGCCGCCACUCGAACAUGAGGAUCACCCAUGUACGAGGACCA”, the “apparent Kd” value was found to be 42.5 nM with MS2 coat protein [1] (designed as: ON switch for tryptophan, no ligand) and 32.6 nM in the data set with MS2 coat protein [1] (ligand present: tryptophan, designed as: ON switch for tryptophan).

Take “UACUUGCUGACGGCCGCCACUAGAACAUGAGGAUCACCCAUGUAUGGCGGCCGUCAUGGGUGGACUAGGACCGGGUCAGCAAGAU”: the “apparent Kd” value in the data set on MS2 coat protein [1] (setting [3]) is 9.84 nM; in the data set on MS2 coat protein [1] (setting [4]), 13.6 nM.

Turning to “AAUAACAUGAGGAUCACCCAUGUAAAAGAUACCAGAGUGAUGAUCCUCCCUUGGCAGCUUAAACGCUAUUGGAAACAAUAGCGAA”, the “apparent Kd” value worked out at 70.2 nM in the data set on MS2 coat protein [2] (setting [5]) and 167 nM in the data set with MS2 coat protein [2] (setting [6]).

In the case of “ACGUCUCGAAAACUCGUAGUAACUAUAGAUACCAGUAGCGAGAGUUACCCUUGGCAGCUACAUGAGGAUCACCCAUGUACGAGGA”, the “apparent Kd” value is 15.6 nM in the data set on MS2 coat protein [2] (setting [7]) and 15 nM with MS2 coat protein [2] (setting [8]).

“UCGUGUAUAACGGAUACCAGUGAGAAGGAUACAUGAGGAUCACCCAUGUGAGUUGAUCCACACCCUUGGCAGCUGUAUAUAUCUA”: the “apparent Kd” value was found to be 194 nM in the data set with MS2 coat protein [2] (setting [5]) and 1100 nM with MS2 coat protein [2] (setting [6]).

Consider “AUUAUCAUGGUCAUAUAUAUAUCUUCAGAUACCAGACUAUAUUAAGUCCCUUGGCAGCUGUUACAUGAGGAUCACCCAUGUUAUA”, for which the results for the “apparent Kd” value in the data set on MS2 coat protein [2] (setting [7]) and with MS2 coat protein [2] (setting [8]) were 172 nM and 43.5 nM, respectively.

In the case of “ACAUGAGGAUCACCCAUGUGCAGCACGGAUACCAGCGUCCUAGUGCGCCCUUGGCAGCCGGACAUGAGGAUCACCCAUGUGUGGG”, the results for the “apparent Kd” value with MS2 coat protein [2] (setting [7]) and with MS2 coat protein [2] (setting [8]) were 77.6 nM and 219 nM, respectively.

As for “CAUGAAGUAACUGAUACCAGUGUACACAUGAGGAUCACCCAUGUGUUGGGUUUUGUUGUACACCCUUGGCAGCAGAAUCUUUAUG”, the “apparent Kd” value in the data set with MS2 coat protein [2] (setting [7]) was found to be 56.6 nM; in the data set with MS2 coat protein [2] (setting [8]), 100 nM.

Consider “AAUAACAUGAGGAUCACCCAUGUAAAAGAUACCAGAUGCAUGAUGAUCCCUUGGCAGCUUAAACGCGAUUGGAAACAAUCGCGAA”, for which the entries for the “apparent Kd” value in the data set on MS2 coat protein [2] (setting [5]) and with MS2 coat protein [2] (setting [6]) were 27.6 nM and 148 nM, respectively.

Consider “AAACAUUGCUCAGAUACCAGACAUGAGGAUCACCCAUGUACCGAGGUACCCGAAAGGAAUGUCCCUUGGCAGCUGAGCAAUGAAA”, for which the “apparent Kd” value in the data set with MS2 coat protein [2] (setting [7]) came out at 12 nM; with MS2 coat protein [2] (setting [8]), 129 nM.

With “ACAUGAGGAUCACCCAUGUCUGCCACUGAUACCAGCGGAUGCCAACGCCCUUGGCAGCAGAACAUGAGGAUCACCCAUGUAGGCA”, the entries for the “apparent Kd” value in the data set on MS2 coat protein [2] (setting [5]) and in the data set on MS2 coat protein [2] (setting [6]) were 319 nM and 209 nM, respectively.

Take “AUCGUACCUGAUGAUACCAGCAAUUGCUCGUGACAUGAGGAUCACCCAUGUGACCAGUGAUGCCCUUGGCAGCAUGGUCGGUGCA”: the “apparent Kd” value in the data set on MS2 coat protein [2] (setting [5]) was 97.1 nM; in the data set on MS2 coat protein [2] (setting [6]), 13.3 nM.

As for “UGGAAAGCACAUGAGGAUCACCCAUGUGAUACCAGCUGAAACUAAGGCCCUUGGCAGCACAUGGUACCAACCCUUUGGUAGUCCA”, the “apparent Kd” value with MS2 coat protein [2] (setting [7]) is 11.9 nM; in the data set on MS2 coat protein [2] (setting [8]), 50.5 nM.

For “AACAGGGCUUCCACGAAGCCCUAAGGUGAUACCAGCACAUGUAAGUGCCCUUGGCAGCACGGUACAUGAGGAUCACCCAUGUAGA”, the “apparent Kd” value in the data set with MS2 coat protein [2] (setting [5]) came to 50.3 nM; with MS2 coat protein [2] (setting [6]) it was 366 nM.

“ACGUCACGUUUACUCGUGGUUUCGAUCGAUACCAGUAGCGAGAGUUACCCUUGGCAGCGACAUGAGGAUCACCCAUGUGCGAAGA”: the “apparent Kd” value in the data set on MS2 coat protein [2] (setting [7]) is 11.8 nM; in the data set on MS2 coat protein [2] (setting [8]) it was 15.9 nM.

With “ACAUGAGGAUCACCCAUGUGGCGUCUUGAUACCAGACGAGAAGUAGUCCCUUGGCAGCAAAUACGUGAGGAUCACACAUGUGCGA”, the “apparent Kd” value in the data set on MS2 coat protein [2] (setting [7]) amounted to 23.2 nM; with MS2 coat protein [2] (setting [8]), 37.3 nM.

For the sequence “UCACAUGAGGAUCACCCAUGUACAGGCGAUACCAGCCGUACAUUGGGCCCUUGGCAGCGCACCGAGACCUUUAUAAGCACCUCGG”, the results for the “apparent Kd” value with MS2 coat protein [2] (setting [5]) and in the data set with MS2 coat protein [2] (setting [6]) were 29.5 nM and 192 nM, respectively.

For the sequence “UUAAGAGGAUAUCAAAUUUGAUUUUGUGAUACCAGAAUAAUUUUAUUCCCUUGGCAGCAUGACAUGAGGAUCACCCAUGUGUCUU”, the “apparent Kd” value came to 37 nM with MS2 coat protein [2] (setting [5]) and 30 nM in the data set on MS2 coat protein [2] (setting [6]).

Take “GCCCUUGGCAGCGAUACCAGCCAAAAUUAAAAUAAACCUCUACAUGAGGAUCACCCAUGUGGCCCUUGGCAGCGAUACCAGCAAA”: the “apparent Kd” value in the data set with MS2 coat protein [2] (setting [7]) stood at 49.7 nM; with MS2 coat protein [2] (setting [8]) it was 76.4 nM.

Consider “CAUGAAGUAACUGAUACCAGUGUACUGACAUGAGGAUCACCCAUGUUGGGUUUUGUUGUACACCCUUGGCAGCAGAAUCUUUAUG”, for which the entries for the “apparent Kd” value in the data set with MS2 coat protein [2] (setting [7]) and in the data set on MS2 coat protein [2] (setting [8]) were 69.1 nM and 110 nM, respectively.

Turning to “AGCGACAUGCAUGAUACCAGCUACAUGAGGAUCACCCAUGUACGUCAGUAAUGACUGUGUAGCCCUUGGCAGCAUAGAGCAUGUU”, the “apparent Kd” value in the data set on MS2 coat protein [2] (setting [7]) turned out to be 17.4 nM; in the data set on MS2 coat protein [2] (setting [8]), 53.6 nM.
